Measurements as given in ChEMBL document CHEMBL4706706, “Structure-activity relationship and mechanistic studies for a series of cinnamyl hydroxamate histone deacetylase inhibitors” (Bioorg Med Chem, 2021).

Experiments:
Homo sapiens = species on record: Homo sapiens; assay: Selectivity index, ratio of IC50 for inhibition of recombinant human full-length C-terminal FLAG/His-tagged HDAC1 (1 to 482 residues) expressed in baculovirus infected Sf9 insect cells to IC50 for inhibition of recombinant human full-length N-terminal GST-tagged HDAC6 (1 to 1215 residues) expressed in baculovirus infected Sf9 insect cells
[1] = molecular target: T1, Protein deacetylase HDAC6 (Homo sapiens, UniProt Q9UBN7); assay: Inhibition of recombinant human full-length N-terminal GST-tagged HDAC6 (1 to 1215 residues) expressed in baculovirus infected Sf9 insect cells using RHKK(Ac)AMC as substrate preincubated for 5 to 10 mins followed by substrate addition and measured after 2 hrs by fluorescence assay
T1 sequence (Q9UBN7 whole entry): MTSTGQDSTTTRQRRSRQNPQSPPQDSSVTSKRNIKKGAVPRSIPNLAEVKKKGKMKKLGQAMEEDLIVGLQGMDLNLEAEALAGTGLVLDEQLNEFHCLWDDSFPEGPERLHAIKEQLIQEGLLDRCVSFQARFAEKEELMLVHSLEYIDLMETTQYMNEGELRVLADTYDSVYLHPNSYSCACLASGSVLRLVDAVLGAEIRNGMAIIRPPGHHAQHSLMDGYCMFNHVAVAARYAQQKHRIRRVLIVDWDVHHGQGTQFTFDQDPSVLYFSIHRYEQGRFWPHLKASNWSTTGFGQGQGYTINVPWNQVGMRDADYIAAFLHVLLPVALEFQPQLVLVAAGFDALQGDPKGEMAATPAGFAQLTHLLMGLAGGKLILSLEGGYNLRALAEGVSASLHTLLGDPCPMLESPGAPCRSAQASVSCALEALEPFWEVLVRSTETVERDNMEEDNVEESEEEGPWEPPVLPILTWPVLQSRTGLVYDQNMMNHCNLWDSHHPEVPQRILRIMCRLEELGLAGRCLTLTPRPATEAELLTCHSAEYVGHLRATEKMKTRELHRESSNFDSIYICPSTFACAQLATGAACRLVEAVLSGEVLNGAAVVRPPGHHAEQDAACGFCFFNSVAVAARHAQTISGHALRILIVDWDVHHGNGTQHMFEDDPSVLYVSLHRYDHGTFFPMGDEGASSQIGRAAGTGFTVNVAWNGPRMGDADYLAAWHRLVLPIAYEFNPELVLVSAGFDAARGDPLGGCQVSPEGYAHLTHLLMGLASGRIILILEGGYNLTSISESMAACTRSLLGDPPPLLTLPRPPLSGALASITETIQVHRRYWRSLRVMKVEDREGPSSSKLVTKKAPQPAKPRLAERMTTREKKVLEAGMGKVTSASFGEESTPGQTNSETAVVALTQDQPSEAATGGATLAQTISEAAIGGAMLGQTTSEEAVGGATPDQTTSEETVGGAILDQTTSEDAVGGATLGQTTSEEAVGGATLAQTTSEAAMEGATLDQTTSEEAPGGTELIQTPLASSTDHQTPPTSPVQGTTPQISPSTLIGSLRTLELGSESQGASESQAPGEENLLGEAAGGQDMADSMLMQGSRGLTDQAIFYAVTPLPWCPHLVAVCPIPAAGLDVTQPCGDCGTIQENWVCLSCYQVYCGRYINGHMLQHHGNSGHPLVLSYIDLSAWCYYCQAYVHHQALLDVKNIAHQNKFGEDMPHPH

NAMALVA = assay: Cytotoxicity against human NAMALVA cells assessed as reduction in cell viability measured after 72 hrs by MTT assay; assay type: functional, cell-based
Jurkat = assay: Cytotoxicity against human Jurkat cells assessed as reduction in cell viability measured after 72 hrs by MTT assay; assay type: functional, cell-based
HCT-116 = assay: Cytotoxicity against human HCT-116 cells assessed as reduction in cell viability measured after 72 hrs by MTT assay; assay type: functional, cell-based; settings: HCT-116, 72 h
MCF7 = assay: Cytotoxicity against human MCF7 cells assessed as reduction in cell viability measured after 72 hrs by MTT assay; assay type: functional, cell-based; settings: MCF7, 72 h
[2] = molecular target: Histone deacetylase (Homo sapiens) (UniProt Q13547+O15379+Q9UBN7+Q92769+Q9UQL6+Q8WUI4+Q9BY41+Q96DB2+P56524+Q9UKV0+Q969S8); assay: Inhibition of HDAC in human HeLa cell nuclear extracts at 100 uM relative to control; assay type: subcellular; settings: Nucleus
Outline: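 Total HDAC activity measured with HeLa nuclear extract as enzyme source; single dose of 100 µM run in duplicate.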

Histone deacetylase 1 = Histone deacetylase 1 (Homo sapiens, UniProt Q13547); assay: Inhibition of recombinant human full-length C-terminal FLAG/His-tagged HDAC1 (1 to 482 residues) expressed in baculovirus infected Sf9 insect cells using RHKK(Ac)AMC as substrate preincubated for 5 to 10 mins followed by substrate addition and measured after 2 hrs by fluorescence assay
Histone deacetylase 1, sequence (Q13547 whole entry, the tested form may be a part): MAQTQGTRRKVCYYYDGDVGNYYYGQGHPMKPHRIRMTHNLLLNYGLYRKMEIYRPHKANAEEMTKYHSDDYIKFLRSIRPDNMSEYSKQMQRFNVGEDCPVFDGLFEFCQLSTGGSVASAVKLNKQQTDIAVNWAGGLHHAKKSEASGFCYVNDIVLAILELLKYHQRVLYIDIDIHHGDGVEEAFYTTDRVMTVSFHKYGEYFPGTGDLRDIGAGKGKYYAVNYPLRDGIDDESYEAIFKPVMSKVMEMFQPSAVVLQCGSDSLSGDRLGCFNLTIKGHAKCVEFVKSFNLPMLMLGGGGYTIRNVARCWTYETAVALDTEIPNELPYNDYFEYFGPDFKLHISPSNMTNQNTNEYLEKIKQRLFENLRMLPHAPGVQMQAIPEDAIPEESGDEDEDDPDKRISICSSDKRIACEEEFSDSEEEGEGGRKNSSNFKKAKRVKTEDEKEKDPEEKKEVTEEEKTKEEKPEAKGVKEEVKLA

| SMILES | Ratio IC50 (Homo sapiens) | IC50 [1] | IC50 (NAMALVA) | IC50 (Jurkat) | IC50 (HCT-116) | IC50 (MCF7) | inhibition [2] | IC50 (Histone deacetylase 1) |
| --- | --- | --- | --- | --- | --- | --- | --- | --- |
| O=C(Nc1ccc(Cl)cc1)Nc1ccc(C(=O)NO)cc1 | 64 | 20.7 nM | 870 nM | 1060 nM | > 50000 nM | > 50000 nM | 92% | 1320 nM |
| O=C(CCc1ccc(NC(=O)Nc2ccc(Cl)cc2)cc1)NO | 9 | 105 nM | 370 nM | 410 nM | 17900 nM | > 50000 nM | 98% | 941 nM |
